In ChEMBL document CHEMBL1130022, “Novel heterocyclic-fused pyridazinones as potent and selective phosphodiesterase IV inhibitors” (J Med Chem, 1997) one finds IC50 and inhibition data, which are given here for 13 compounds.

In test [1] the target is T1, Phosphodiesterase 4 (Homo sapiens, UniProt P27815+Q08499+Q07343+Q08493). The experiment in a line: Inhibition of guinea pig ventricular Phosphodiesterase 4. The format is protein assay, Cavia porcellus. Conditions: target entry is the homologue from another species.
Test [2] addresses T2, Phosphodiesterase 3 (Homo sapiens, UniProt Q14432+Q13370). The experiment in a line: Inhibition of guinea pig ventricular Phosphodiesterase 3. The class given is protein assay, Cavia porcellus. Conditions: target entry is the homologue from another species.
The target of test [3] is T2, Phosphodiesterase 3. The experiment in a line: Inhibition of guinea pig ventricular Phosphodiesterase 3 at 20 uM. The class given is protein assay. Conditions: Cavia porcellus, target entry is the homologue from another species. The essentials: (§1)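 Guinea pig ventricular PDE III/IV resolved by Mono-Q anion exchange (50–1000 mM sodium acetate gradient, Bis-Tris pH 6.5); isoenzymes characterized by substrate selectivity, Ca2+/calmodulin and selective inhibitors; pools stored -20 °C with 1 g/L BSA. Thompson–Strada assay, cAMP substrate 0.25 μM, duplicates; drugs in DMSO; IC50 by nonlinear regression or % inhibition at stated concentration, n = 3, ±SEM.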

Test [4] deals with Phosphodiesterase 4 (Rattus norvegicus) (UniProt P14270+P14646+P14644+P54748). The experiment in a line: Displacement of [3H]rolipram from rat brain membranes at 10 uM. The format is cell membranes. Conditions: Membrane. (Loss of bound radioactivity is the signal in a displacement assay; it reports binding, not function.)
The target in test [5] is T1, Phosphodiesterase 4. The experiment in a line: Inhibition of guinea pig ventricular Phosphodiesterase 4 at 200 uM. The format is protein assay. Conditions: Cavia porcellus, target entry is the homologue from another species. The method in brief:
as §1

Test [6] addresses T2, Phosphodiesterase 3. The experiment in a line: Inhibition of guinea pig ventricular Phosphodiesterase 3 at 200 uM. As to conditions: Cavia porcellus, target entry is the homologue from another species.

`O=c1c2cccnc2c(-c2cccc(Cl)c2)nn1Cc1ccncc1`: the IC50 on Phosphodiesterase 4 [1] turned out to be 0.056 µM; against Phosphodiesterase 3 [2], 5.1 µM.
The compound `CCn1nc(-c2ccccc2)c2c(C)nnc-2c1O` registered an inhibition at Phosphodiesterase 3 [3] of 35%. Also, the half-inhibitory concentration (IC50) against Phosphodiesterase 4 [1] worked out at 2 µM.
Consider `Cc1nn(C)c2c(=O)n(Cc3ccccc3)nc(-c3ccccc3)c12`, for which the inhibition was determined as 11% in test [4], 45% on Phosphodiesterase 4 [5] and 30% on Phosphodiesterase 3 [6].
Regarding `CCOC(=O)c1nc2c(O)n(Cc3ccccc3)nc(-c3ccccc3)c-2c1C`, the figures for the inhibition (in test [4]; against Phosphodiesterase 3 [3]) were 28% and 33%, respectively. On Phosphodiesterase 4 [1], the IC50 is 31 µM.
Consider `COc1ccc(C2CNC(=O)C2)cc1OC1CCCC1` (centres undefined) [ROLIPRAM], for which the half-inhibitory concentration (IC50) on Phosphodiesterase 3 [2] amounted to 242 µM.
Consider `CCn1nc(-c2ccccc2)c2c(c1=O)N(C)CC(C#N)=C2C`, for which the inhibition at Phosphodiesterase 3 [3] amounted to 51%. The half-inhibitory concentration (IC50) against Phosphodiesterase 4 [1] amounted to 1.1 µM.
Consider `CCOC(=O)c1sc2c(=O)n(CC)nc(-c3ccccc3)c2c1C`, for which the 50% inhibitory concentration (IC50) on Phosphodiesterase 4 [1] is 0.9 µM; on Phosphodiesterase 3 [2], 5.9 µM.
Regarding `CCOC(=O)c1sc2c(=O)n(Cc3ccccc3)nc(-c3ccccc3)c2c1C`, the inhibition on Phosphodiesterase 3 [3] is 20%. Also, the half-inhibitory concentration (IC50) against Phosphodiesterase 4 [1] was found to be 11 µM.
Consider `Cc1nnc2c(O)n(Cc3ccccc3)nc(-c3ccccc3)c1-2`, for which the inhibition in test [4] was determined as 54%; against Phosphodiesterase 3 [6] it was 60%. At Phosphodiesterase 4 [1], this compound registered an IC50 of 3.1 µM.
Compound `CCOC(=O)c1sc2c(=O)n(CC)nc(-c3cccc([N+](=O)[O-])c3)c2c1C` registered an inhibition at Phosphodiesterase 3 [3] of 25%. The same compound displayed an IC50 on Phosphodiesterase 4 [1] of 1.3 µM.
The corresponding values for `CCOC(=O)c1sc2c(=O)n(CC)nc(-c3cccc(Cl)c3)c2c1C` are 56% and 0.8 µM.
Take `CCn1nc(-c2ccccc2)c2c(C)nn(C)c2c1=O`: the inhibition in test [4] was found to be 46%; against Phosphodiesterase 3 [3], 35%. Moreover, the 50% inhibitory concentration (IC50) against Phosphodiesterase 4 [1] was found to be 7.4 µM.
For the compound `CCOC(=O)c1nc2c(O)n(CC)nc(-c3ccccc3)c-2c1C`, the inhibition at Phosphodiesterase 3 [3] came out at 30%. The compound also came in with an IC50 on Phosphodiesterase 4 [1] of 0.6 µM.

In general, IC50 refers to the concentration at which inhibition is half-maximal. Read a low IC50 as greater potency in that assay. As usually defined, the inhibition is the drop in the measured response relative to a control, in per cent. A higher inhibition goes with a strong effect.
